Source: ChEMBL document CHEMBL4196105, “Discovery of β-Arrestin Biased Ligands of 5-HT7R” (J Med Chem, 2018)
pEC50, pIC50, pKi: −log10 of the molar value. The source made the active and inactive calls. The rule behind the calls is not given here.

Assays:
[1] = target: T1, 5-hydroxytryptamine receptor 7 (Homo sapiens, UniProt P34969); test: Displacement of [3H]LSD from human 5-HT7 receptor expressed in HEK cell membranes after 1.5 hrs by microbeta scintillation counting method
[2] = target: 5-hydroxytryptamine receptor 1D (Homo sapiens, UniProt P28221); test: Displacement of [3H]LSD from human 5-HT1D receptor expressed in HEK cell membranes after 1.5 hrs by microbeta scintillation counting method
Summary of the method: (§1)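 Radioligand binding performed by the NIMH Psychoactive Drug Screening Program. Crude membranes from cells expressing recombinant receptor, with [3H]LSD, in 50 mM Tris-HCl, 10 mM MgCl2, 1 mM EDTA, pH 7.4. Eleven test concentrations. Incubated 1.5 h at room temperature, protected from light. Filtered onto PEI-soaked GF/B filters, then scintillation counting. IC50 converted to Ki; at least three experiments in triplicate.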

[3] = target: 5-hydroxytryptamine receptor 2A (Homo sapiens, UniProt P28223); test: Displacement of [3H]LSD from human 5-HT2A receptor expressed in HEK cell membranes after 1.5 hrs by microbeta scintillation counting method; summary of the method: as §1
[4] = target: 5-hydroxytryptamine receptor 4 (Homo sapiens, UniProt Q13639); test: Displacement of [3H]LSD from human 5-HT4 receptor expressed in HEK cell membranes after 1.5 hrs by microbeta scintillation counting method; summary of the method: as §1
[5] = target: 5-hydroxytryptamine receptor 6 (Homo sapiens, UniProt P50406); test: Displacement of [3H]LSD from human 5-HT6 receptor expressed in HEK cell membranes after 1.5 hrs by microbeta scintillation counting method; summary of the method: as §1
[6] = organism: Homo sapiens; test: Selectivity index, ratio of Ki for human 5-HT1D receptor to Ki for human 5-HT7 receptor
Summary of the method: (§2)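 Selectivity index taken as Ki at the other 5-HT receptor subtype divided by Ki at 5-HT7R, each from [3H]LSD membrane binding run by the NIMH PDSP. Ki values are means of at least three experiments in triplicate.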

[7] = organism: Homo sapiens; test: Selectivity index, ratio of Ki for human 5-HT2A receptor to Ki for human 5-HT7 receptor; summary of the method: as §2
[8] = organism: Homo sapiens; test: Selectivity index, ratio of Ki for human 5-HT2B receptor to Ki for human 5-HT7 receptor; summary of the method: as §2
[9] = target: T1, 5-hydroxytryptamine receptor 7; test: Inverse agonist activity at human 5-HT7 receptor expressed in HEK293 cells assessed as decrease in Gs protein-mediated cAMP accumulation by luminescence-based assay; format: functional, cell-based
Summary of the method: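 HEK293 cells transiently transfected by calcium phosphate with human 5-HT7R and GloSensor-22F cAMP biosensor. After 5-6 h recovery, loaded with GloSensor reagent in HBSS/20 mM HEPES, pH 7.4. Test compounds at 0.01 nM-100 μM final; antagonist mode uses 5-HT stimulation. Luminescence read. Data normalised to 5-HT or SB269970 (100%) and vehicle (0%). Three experiments, at least triplicate.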

[10] = target: T1, 5-hydroxytryptamine receptor 7
[11] = target: T1, 5-hydroxytryptamine receptor 7; remark: listed apart in the source
[12] = Stability in human liver microsomes assessed as drug recovery at 1 uM preincubated for 5 mins followed by addition of NADPH generation system and measured after 30 mins by LC-MS analysis; format: ADME, microsome; details: read-out: Drug recovery
Summary of the method: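 Human liver microsomes 0.5 mg/ml in 0.1 M phosphate, pH 7.4, with 1 μM compound. Preincubated 5 min at 37 °C, then NADPH-generating system added for 30 min at 37 °C. Acetonitrile with internal standard added to stop the reaction, centrifuged, and supernatant analysed by LC/MS as % remaining.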

[13] = AUC (0 to infinity) in ICR mouse at 5 mg/kg, iv by LC-MS/MS analysis; format: ADME, organism-based; parameters: dose 5 mg/kg, time infinity, route intravenous; details: in vivo
Summary of the method: (§3)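 Male ICR mice, 7~8 weeks, 30 ± 5 g; single dose 5 mg/kg IV (n = 5) or 50 mg/kg oral (n = 4). Plasma protein-precipitated with acetonitrile containing internal standard, then LC-MS/MS. Non-compartmental analysis; AUClast by trapezoidal rule. Mean ± SD.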

[14] = Terminal half-life in ICR mouse at 5 mg/kg, iv by LC-MS/MS analysis; format: ADME, organism-based; details: in vivo, read-out: beta t1/2 (converted); summary of the method: as §3
[15] = Tmax in ICR mouse at 5 mg/kg, iv by LC-MS/MS analysis; format: ADME, organism-based; details: in vivo; summary of the method: as §3
[16] = Apparent volume of distribution at steady state in ICR mouse at 5 mg/kg, iv by LC-MS/MS analysis; format: ADME, organism-based; details: in vivo, read-out: Vdss; summary of the method: as §3
[17] = AUC (0 to infinity) in ICR mouse at 50 mg/kg, po by LC-MS/MS analysis; format: ADME, organism-based; parameters: dose 50 mg/kg, time infinity, route oral; details: in vivo; summary of the method: as §3
[18] = AUClast in ICR mouse at 50 mg/kg, po by LC-MS/MS analysis; format: ADME, organism-based; parameters: dose 50 mg/kg, route oral, time 0 - last; details: in vivo; summary of the method: as §3
[19] = Terminal half-life in ICR mouse at 50 mg/kg, po by LC-MS/MS analysis; format: ADME, organism-based; details: in vivo, read-out: beta t1/2 (converted); summary of the method: as §3
[20] = Cmax in ICR mouse at 50 mg/kg, po by LC-MS/MS analysis; format: ADME, organism-based; parameters: dose 50 mg/kg, route oral; details: in vivo; summary of the method: as §3
[21] = Tmax in ICR mouse at 50 mg/kg, po by LC-MS/MS analysis; format: ADME, organism-based; details: in vivo
Summary of the method: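 Male ICR mice, 7~8 weeks, 30 ± 5 g, given a single oral dose of 50 mg/kg (n = 4). Carotid-artery blood was sampled at 0, 0.25, 0.5, 1, 2, 4, 6 and 8 h. Plasma was protein-precipitated with acetonitrile containing internal standard and quantified by LC-MS/MS on a C18 gradient. Parameters came from non-compartmental analysis and are reported as mean ± SD.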

[22] = test system: Mus musculus; test: Sleep promoting activity in C57B1/6J mouse assessed as increase in total non-rapid eye movement sleep time at 30 mg/kg, ip measured over 8 hrs by electroencephalogram method; format: functional
Summary of the method: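 Adult male C57Bl/6J mice, 10 weeks old, with parietal EEG screw electrodes implanted under ketamine. EEG and EMG recorded for 8 h from 9 AM, starting one day before dosing as baseline. On test day, 30 mg/kg i.p. at the start of the light phase, with EEG/EMG recorded for 8 h and scored in 2-h bins. n = 6-9 per group; mean ± SEM versus vehicle.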

[23] = test system: Mus musculus; test: Toxicity in ICR mouse assessed as mortality at 5 mg/kg, iv; format: organism-based; details: in vivo
Summary of the method: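 Observed in male ICR mice (7~8 weeks, 30 ± 5 g; n = 5) during a pharmacokinetic study after a single intravenous dose. Mice were held at 23 ± 3° and about 55% ± 10% humidity with standard feed and tap water. Blood was drawn via carotid artery from 0.08 to 8 h after dosing.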

[24] = test system: Mus musculus; test: Toxicity in ICR mouse assessed as mortality at 50 mg/kg, po; format: organism-based; details: in vivo
Summary of the method: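 Observed in male ICR mice (7~8 weeks, 30 ± 5 g; n = 4) during a pharmacokinetic study after a single oral dose. Mice were held at 23 ± 3° and about 55% ± 10% humidity with standard feed and tap water. Blood was drawn via carotid artery from 0.25 to 8 h after dosing.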

Chain of 5-hydroxytryptamine receptor 4 (Q13639 whole entry): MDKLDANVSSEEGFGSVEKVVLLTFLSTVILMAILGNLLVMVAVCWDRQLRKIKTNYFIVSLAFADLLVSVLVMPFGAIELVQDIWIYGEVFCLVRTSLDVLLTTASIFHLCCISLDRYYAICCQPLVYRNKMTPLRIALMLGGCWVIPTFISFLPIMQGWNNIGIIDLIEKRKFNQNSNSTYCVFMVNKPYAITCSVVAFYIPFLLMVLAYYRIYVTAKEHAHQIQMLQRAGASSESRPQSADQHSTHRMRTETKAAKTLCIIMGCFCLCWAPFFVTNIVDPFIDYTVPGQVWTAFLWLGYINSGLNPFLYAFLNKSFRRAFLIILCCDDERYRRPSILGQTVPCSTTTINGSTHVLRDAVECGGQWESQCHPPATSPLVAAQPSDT
T1 sequence (P34969 whole entry): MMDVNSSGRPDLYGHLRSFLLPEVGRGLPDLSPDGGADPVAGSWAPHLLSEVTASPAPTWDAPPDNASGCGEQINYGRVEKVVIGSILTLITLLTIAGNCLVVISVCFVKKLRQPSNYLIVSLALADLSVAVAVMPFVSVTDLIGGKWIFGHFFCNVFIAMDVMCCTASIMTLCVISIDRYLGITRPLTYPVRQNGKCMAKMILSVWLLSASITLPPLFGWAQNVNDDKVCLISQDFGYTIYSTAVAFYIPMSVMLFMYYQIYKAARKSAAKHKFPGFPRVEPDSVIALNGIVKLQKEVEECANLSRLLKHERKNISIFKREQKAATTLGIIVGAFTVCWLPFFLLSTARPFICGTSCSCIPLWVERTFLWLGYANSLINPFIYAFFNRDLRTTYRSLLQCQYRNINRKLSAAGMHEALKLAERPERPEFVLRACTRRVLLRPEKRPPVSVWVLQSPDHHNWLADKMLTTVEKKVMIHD
Chain of 5-hydroxytryptamine receptor 2A (P28223 whole entry): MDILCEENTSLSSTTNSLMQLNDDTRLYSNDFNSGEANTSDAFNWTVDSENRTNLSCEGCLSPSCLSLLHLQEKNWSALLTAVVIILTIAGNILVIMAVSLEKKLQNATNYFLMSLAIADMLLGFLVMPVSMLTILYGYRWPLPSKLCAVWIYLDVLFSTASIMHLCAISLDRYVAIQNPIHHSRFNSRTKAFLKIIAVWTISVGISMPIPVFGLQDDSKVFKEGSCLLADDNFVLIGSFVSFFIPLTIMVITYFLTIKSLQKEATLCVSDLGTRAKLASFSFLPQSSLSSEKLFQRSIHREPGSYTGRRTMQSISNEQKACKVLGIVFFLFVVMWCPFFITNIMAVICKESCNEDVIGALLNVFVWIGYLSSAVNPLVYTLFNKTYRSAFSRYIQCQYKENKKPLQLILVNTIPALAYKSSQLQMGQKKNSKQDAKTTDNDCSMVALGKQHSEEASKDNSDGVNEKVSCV
Chain of 5-hydroxytryptamine receptor 6 (P50406 whole entry): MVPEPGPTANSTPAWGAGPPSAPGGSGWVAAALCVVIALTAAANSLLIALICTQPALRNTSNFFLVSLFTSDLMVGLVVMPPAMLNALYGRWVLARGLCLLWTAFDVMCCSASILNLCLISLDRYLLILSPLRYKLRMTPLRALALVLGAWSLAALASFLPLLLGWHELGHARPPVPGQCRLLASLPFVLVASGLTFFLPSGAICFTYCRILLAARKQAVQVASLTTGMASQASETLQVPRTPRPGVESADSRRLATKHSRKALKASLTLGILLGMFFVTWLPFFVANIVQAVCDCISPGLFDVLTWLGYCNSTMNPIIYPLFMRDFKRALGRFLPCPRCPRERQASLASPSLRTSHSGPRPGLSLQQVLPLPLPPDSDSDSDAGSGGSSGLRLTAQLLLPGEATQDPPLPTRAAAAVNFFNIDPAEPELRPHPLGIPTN
Chain of 5-hydroxytryptamine receptor 1D (P28221 whole entry): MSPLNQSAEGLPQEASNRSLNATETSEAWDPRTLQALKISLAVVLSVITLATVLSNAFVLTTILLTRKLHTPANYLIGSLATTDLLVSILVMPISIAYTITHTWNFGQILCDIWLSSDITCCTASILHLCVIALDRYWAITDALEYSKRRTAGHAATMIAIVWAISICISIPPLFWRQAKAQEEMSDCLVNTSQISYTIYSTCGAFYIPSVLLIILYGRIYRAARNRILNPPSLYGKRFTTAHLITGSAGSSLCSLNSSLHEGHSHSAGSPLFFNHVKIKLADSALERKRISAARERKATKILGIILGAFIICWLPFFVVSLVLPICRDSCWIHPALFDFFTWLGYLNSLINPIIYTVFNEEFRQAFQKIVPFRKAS

pKi [2]	pKi [3]	pKi [4]	pKi [5]	Ratio Ki [6]	Ratio Ki [7]	Ratio Ki [8]	Activity [9]	pIC50 [10]	pEC50 [11]	SMILES	other results
6.20	6.76	< 5.00	6.38	6.1	1.7	0.9	Active	5.16	6.73	Fc1ccc(-c2n[nH]c3c2CCNCC3)cc1	pKi [1]: 6.98
6.83	6.86	< 5.00	6.31	9.2	8.6	9.4	Active	6.07	7.39	Cc1ccc(-c2noc3c2CCNCC3)cc1	–

SMILES	pKi [2]	pKi [3]	pKi [4]	pKi [5]	Ratio Ki [6]	Ratio Ki [7]	Ratio Ki [8]	Activity [9]	pIC50 [10]	pEC50 [11]	other results
Clc1ccc(-c2n[nH]c3c2CCNCC3)cc1	5.68	6.73	< 5.00	6.61	70.5	6.2	3.3	Active	5.11	6.79	remaining at 0.5 h, 1 µM [12]: 82.4%; AUC(0-inf) [13]: 5210 ng·h/mL; half-life [14]: 1.78 h; Tmax [15]: 6.6 min; Vd [16]: 2.47 L/kg; AUC(0-inf) [17]: 64300 ng·h/mL; AUC(0-t) [18]: 53700 ng·h/mL; half-life [19]: 2.77 h; Cmax [20]: 11800 ng/mL; Tmax [21]: 1.37 h; Activity [22]: 21.4%; Activity [23]: Non-Toxic; Activity [24]: Non-Toxic
